For orientation: inhibition means the drop in the measured response relative to a control, in per cent.

The source made the active and inactive calls. The calls are words filed in the database; no cut-off is given here.

These results are taken from ChEMBL document CHEMBL4118021, “Studies of TAK1-centered polypharmacology with novel covalent TAK1 inhibitors” (Bioorg Med Chem, 2017).

Test [1] concerns the target Peroxiredoxin-4 (Homo sapiens) (UniProt Q13162). The experiment in a line: Binding affinity to PRDX4 in human NCI-H23 cells at 1 uM by mass spectrometry based pull down assay. It is filed as cell-based.
For test [2], the target named is ATP-dependent 6-phosphofructokinase, liver type (Homo sapiens) (UniProt P17858). As to the kind of experiment: Binding affinity to PFKL in human NCI-H358 cells at 1 uM by mass spectrometry based pull down assay. It is filed as cell-based.
In test [3] the target is Tropomyosin alpha-3 chain (Homo sapiens) (UniProt P06753). The experiment in a line: Binding affinity to TPM3 in human NCI-H23 cells at 1 uM by mass spectrometry based pull down assay. The format is cell-based.
Test [4] deals with 80S Ribosome (Homo sapiens) (UniProt P08865+P42677+P62753+P15880+P23396+P61247+P62701+P22090+P46782+P62081+P62241+P46781+P46783+P62280+P25398+P62277+P62263+P62841+P62244+P62249+P08708+P62269+P39019+P60866+P63220+P62266+P62847+P62851+P62854+P62979+P62857+P62273+P62861+P39023+P36578+P46777+Q02878+P18124+P62424+P62917+P32969+P27635+P62906+P62913+P30050+P26373+P40429+P50914+P61313+P18621+Q07020+Q02543+P84098+P46778+P35268+P62829+P62750+P83731+P61254+P61353+P46776+P46779+P47914+P62888+P62899+P62910+P49207+P42766+P18077+Q9Y3U8+P83881+P61927+P61513+P63173+P62891+P62945+P05388+P05386). As to the kind of experiment: Binding affinity to RPS5 in human NCI-H23 cells at 1 uM by mass spectrometry based pull down assay. It is filed as cell-based.

Test [5] deals with Tyrosine-protein kinase Yes (Homo sapiens) (UniProt P07947). As to the kind of experiment: Binding affinity to YES1 in human NCI-H23 cells at 1 uM by mass spectrometry based pull down assay. The format is cell-based.
Sequence of Tyrosine-protein kinase Yes (Homo sapiens) (P07947 2-543 limits assumed): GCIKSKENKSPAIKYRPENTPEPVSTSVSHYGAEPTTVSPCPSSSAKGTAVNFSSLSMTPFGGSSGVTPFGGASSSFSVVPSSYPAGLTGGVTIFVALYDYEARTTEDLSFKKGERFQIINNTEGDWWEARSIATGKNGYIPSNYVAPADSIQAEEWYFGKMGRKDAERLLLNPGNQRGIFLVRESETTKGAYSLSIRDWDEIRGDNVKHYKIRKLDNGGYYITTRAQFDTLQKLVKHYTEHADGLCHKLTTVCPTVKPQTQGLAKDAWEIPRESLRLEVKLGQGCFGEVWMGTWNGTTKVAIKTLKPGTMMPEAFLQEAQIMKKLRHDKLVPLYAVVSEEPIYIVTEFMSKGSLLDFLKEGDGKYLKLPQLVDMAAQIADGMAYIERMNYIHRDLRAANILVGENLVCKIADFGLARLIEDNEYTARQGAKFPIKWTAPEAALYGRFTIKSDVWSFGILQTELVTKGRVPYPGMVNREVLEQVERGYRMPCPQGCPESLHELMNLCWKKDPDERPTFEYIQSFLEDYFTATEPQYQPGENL
Test [6] has as its target Pyruvate dehydrogenase E1 component subunit beta, mitochondrial (Homo sapiens) (UniProt P11177). As to the kind of experiment: Binding affinity to PDHB in human NCI-H23 cells at 1 uM by mass spectrometry based pull down assay. The format is cell-based.
Test [7] has as its target Aldehyde dehydrogenase family 3 member A2 (Homo sapiens) (UniProt P51648). As to the kind of experiment: Binding affinity to ALDH3A2 in human NCI-H23 cells at 1 uM by mass spectrometry based pull down assay. It is filed as cell-based.
Test [8] has as its target Transcription intermediary factor 1-beta (Homo sapiens) (UniProt Q13263). The experiment in a line: Binding affinity to TRIM28 in human NCI-H358 cells at 1 uM by mass spectrometry based pull down assay. It is filed as cell-based.
For test [9], the target named is UV radiation resistance-associated gene protein (Homo sapiens) (UniProt Q9P2Y5). The experiment in a line: Binding affinity to UVRAG in human NCI-H23 cells at 1 uM by mass spectrometry based pull down assay. The format is cell-based.
Test [10] addresses Myeloid leukemia factor 2 (Homo sapiens) (UniProt Q15773). As to the kind of experiment: Binding affinity to MLF2 in human NCI-H23 cells at 1 uM by mass spectrometry based pull down assay. It is filed as cell-based.
The target in test [11] is Nuclear pore complex protein Nup155 (Homo sapiens) (UniProt O75694). As to the kind of experiment: Binding affinity to NUP155 in human NCI-H23 cells at 1 uM by mass spectrometry based pull down assay. It is filed as cell-based.
Sequence of Nuclear pore complex protein Nup155 (Homo sapiens) (O75694 whole entry, one chain of several): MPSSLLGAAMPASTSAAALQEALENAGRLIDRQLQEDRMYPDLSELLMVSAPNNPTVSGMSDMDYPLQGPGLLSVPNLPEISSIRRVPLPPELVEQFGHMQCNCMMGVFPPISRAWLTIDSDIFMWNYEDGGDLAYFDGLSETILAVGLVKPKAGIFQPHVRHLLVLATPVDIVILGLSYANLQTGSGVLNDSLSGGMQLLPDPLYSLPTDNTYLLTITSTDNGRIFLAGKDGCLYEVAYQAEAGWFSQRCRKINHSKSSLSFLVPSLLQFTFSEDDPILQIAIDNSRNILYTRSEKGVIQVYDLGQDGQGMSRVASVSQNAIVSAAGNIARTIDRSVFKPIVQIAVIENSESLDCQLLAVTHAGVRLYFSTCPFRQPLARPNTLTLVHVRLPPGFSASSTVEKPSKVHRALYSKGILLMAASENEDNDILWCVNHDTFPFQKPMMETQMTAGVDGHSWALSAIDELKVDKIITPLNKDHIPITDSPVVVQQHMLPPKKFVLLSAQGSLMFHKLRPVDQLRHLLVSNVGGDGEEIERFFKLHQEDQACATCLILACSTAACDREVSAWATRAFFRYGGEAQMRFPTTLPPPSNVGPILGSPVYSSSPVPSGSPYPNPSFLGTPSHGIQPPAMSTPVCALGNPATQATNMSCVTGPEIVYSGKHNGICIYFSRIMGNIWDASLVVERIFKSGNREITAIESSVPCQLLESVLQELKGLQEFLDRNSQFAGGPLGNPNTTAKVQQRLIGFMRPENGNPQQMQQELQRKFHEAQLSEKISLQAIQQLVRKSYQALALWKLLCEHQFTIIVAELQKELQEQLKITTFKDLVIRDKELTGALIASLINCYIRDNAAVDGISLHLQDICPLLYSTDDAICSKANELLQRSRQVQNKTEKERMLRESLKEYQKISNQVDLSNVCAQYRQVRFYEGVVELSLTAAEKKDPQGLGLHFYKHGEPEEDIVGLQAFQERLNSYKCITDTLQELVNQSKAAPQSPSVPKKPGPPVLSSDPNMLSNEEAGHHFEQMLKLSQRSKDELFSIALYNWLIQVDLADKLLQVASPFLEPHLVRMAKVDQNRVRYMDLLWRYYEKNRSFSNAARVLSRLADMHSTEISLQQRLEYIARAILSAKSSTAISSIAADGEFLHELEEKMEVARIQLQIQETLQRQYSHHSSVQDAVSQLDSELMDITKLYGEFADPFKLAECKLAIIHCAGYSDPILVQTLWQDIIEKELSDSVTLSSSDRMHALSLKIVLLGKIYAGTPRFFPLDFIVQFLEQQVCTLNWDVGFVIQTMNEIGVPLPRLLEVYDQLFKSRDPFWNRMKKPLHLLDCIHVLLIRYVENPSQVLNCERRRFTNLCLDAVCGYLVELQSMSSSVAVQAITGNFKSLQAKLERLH
Test [12] concerns the target V-type proton ATPase catalytic subunit A (Homo sapiens) (UniProt P38606). The experiment in a line: Binding affinity to ATP6V1A in human NCI-H358 cells at 1 uM by mass spectrometry based pull down assay. It is filed as cell-based.
The target of test [13] is ATP synthase F(1) complex subunit gamma, mitochondrial (Homo sapiens) (UniProt P36542). The experiment in a line: Binding affinity to ATP5C1 in human NCI-H358 cells at 1 uM by mass spectrometry based pull down assay. The format is cell-based.
The target in test [14] is E3 ubiquitin-protein ligase HUWE1 (Homo sapiens) (UniProt Q7Z6Z7). As to the kind of experiment: Binding affinity to HUWE1 in human NCI-H358 cells at 1 uM by mass spectrometry based pull down assay. It is filed as cell-based.
The target of test [15] is 5'-nucleotidase domain-containing protein 1 (Homo sapiens) (UniProt Q5TFE4). As to the kind of experiment: Binding affinity to NT5DC1 in human NCI-H358 cells at 1 uM by mass spectrometry based pull down assay. The format is cell-based.
Sequence of 5'-nucleotidase domain-containing protein 1 (Homo sapiens) (Q5TFE4 whole entry, the tested form may be a part): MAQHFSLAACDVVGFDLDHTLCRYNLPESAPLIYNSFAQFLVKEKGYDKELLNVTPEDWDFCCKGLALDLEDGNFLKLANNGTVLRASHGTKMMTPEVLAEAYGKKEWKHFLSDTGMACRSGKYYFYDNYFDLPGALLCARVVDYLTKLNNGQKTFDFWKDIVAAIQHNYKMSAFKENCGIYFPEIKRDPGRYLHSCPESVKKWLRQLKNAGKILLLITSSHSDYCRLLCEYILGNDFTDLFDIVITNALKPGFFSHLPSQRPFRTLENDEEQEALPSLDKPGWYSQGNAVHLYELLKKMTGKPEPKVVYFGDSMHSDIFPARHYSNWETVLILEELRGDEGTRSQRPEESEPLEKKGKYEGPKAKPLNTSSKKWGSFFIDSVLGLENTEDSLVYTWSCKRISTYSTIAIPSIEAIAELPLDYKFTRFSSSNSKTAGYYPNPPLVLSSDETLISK
The target of test [16] is Delta-1-pyrroline-5-carboxylate synthase (Homo sapiens) (UniProt P54886). The experiment in a line: Binding affinity to ALDH18A1 in human NCI-H23 cells at 1 uM by mass spectrometry based pull down assay. It is filed as cell-based. In outline: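 NCI-H23 or NCI-H358 cells were grown and lysed. Lysates were incubated overnight at 4 °C with 1 μM biotinylated covalent probe or DMSO, then pulled down on streptavidin beads. Proteins were run on polyacrylamide gels and stained with Coomassie. Bands were excised, digested and identified by mass spectrometry.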

The target of test [17] is Mitogen-activated protein kinase 6 (Homo sapiens) (UniProt Q16659). The experiment in a line: Binding affinity to MAPK6 in human NCI-H358 cells at 1 uM by mass spectrometry based pull down assay. It is filed as cell-based.
Test [18] has as its target RuvB-like 1 (Homo sapiens) (UniProt Q9Y265). As to the kind of experiment: Binding affinity to RUVBL1 in human NCI-H358 cells at 1 uM by mass spectrometry based pull down assay. It is filed as cell-based.
Test [19] has as its target TGF-beta-activated kinase 1 and MAP3K7-binding protein 3 (Homo sapiens) (UniProt Q8N5C8). As to the kind of experiment: Binding affinity to TAB3 in human NCI-H23 cells at 1 uM by mass spectrometry based pull down assay. It is filed as cell-based.
The target of test [20] is Deoxyribose-phosphate aldolase (Homo sapiens) (UniProt Q9Y315). As to the kind of experiment: Binding affinity to DERA in human NCI-H358 cells at 1 uM by mass spectrometry based pull down assay. The format is cell-based.
Sequence of Deoxyribose-phosphate aldolase (Homo sapiens) (Q9Y315 whole entry, the tested form may be a part): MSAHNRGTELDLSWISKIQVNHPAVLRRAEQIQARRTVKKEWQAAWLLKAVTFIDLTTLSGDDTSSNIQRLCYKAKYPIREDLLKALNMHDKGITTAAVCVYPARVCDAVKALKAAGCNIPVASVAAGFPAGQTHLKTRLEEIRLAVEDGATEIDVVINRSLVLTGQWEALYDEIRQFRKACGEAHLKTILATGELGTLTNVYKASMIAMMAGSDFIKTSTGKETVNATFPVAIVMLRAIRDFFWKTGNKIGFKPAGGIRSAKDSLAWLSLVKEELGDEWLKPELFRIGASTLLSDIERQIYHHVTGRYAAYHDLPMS
The target of test [21] is Mast/stem cell growth factor receptor Kit (Homo sapiens) (UniProt P10721). The experiment in a line: Inhibition of human KIT (571 to 952 residues) expressed in bacterial expression system assessed as enzyme activity at 10 uM by KINOMEScan assay relative to control. The arrangement: scale not given: the % may be the effect or the level left. A digest of the protocol:
(§1)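 In vitro ATP-site competition binding assay across a panel of 456 kinases, with compound tested at 1 and 10 μM.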

In test [22] the target is Serine/threonine-protein kinase 36 (Homo sapiens) (UniProt Q9NRP7). As to the kind of experiment: Inhibition of human STK36 (1 to 271 residues) expressed in bacterial expression system assessed as enzyme activity at 10 uM by KINOMEScan assay relative to control. The arrangement: scale not given: the % may be the effect or the level left. A digest of the protocol:
as §1

Test [23] addresses Dual specificity mitogen-activated protein kinase kinase 1 (Homo sapiens) (UniProt Q02750). The experiment in a line: Inhibition of full length human MEK1 (1 to 393 residues) expressed in mammalian expression system assessed as enzyme activity at 10 uM by KINOMEScan assay relative to control. Also on record: scale not given: the % may be the effect or the level left. In outline: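 In vitro ATP-site competition binding assay (KinomeScan) across a panel of 456 kinases. Compound was tested at 1 and 10 μM. The read-out is the binding inhibition score relative to control.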

Test [24] has as its target NUAK family SNF1-like kinase 2 (Homo sapiens) (UniProt Q9H093). The experiment in a line: Inhibition of NuaK2 in human SKCO1 cells at 1 uM after 4 hrs using biotin labeled LVAIKSIR probe by mass-spectrometric analysis relative to control. It is filed as cell-based.

Sequence of Mast/stem cell growth factor receptor Kit (Homo sapiens) (P10721 whole entry, the tested form may be a part): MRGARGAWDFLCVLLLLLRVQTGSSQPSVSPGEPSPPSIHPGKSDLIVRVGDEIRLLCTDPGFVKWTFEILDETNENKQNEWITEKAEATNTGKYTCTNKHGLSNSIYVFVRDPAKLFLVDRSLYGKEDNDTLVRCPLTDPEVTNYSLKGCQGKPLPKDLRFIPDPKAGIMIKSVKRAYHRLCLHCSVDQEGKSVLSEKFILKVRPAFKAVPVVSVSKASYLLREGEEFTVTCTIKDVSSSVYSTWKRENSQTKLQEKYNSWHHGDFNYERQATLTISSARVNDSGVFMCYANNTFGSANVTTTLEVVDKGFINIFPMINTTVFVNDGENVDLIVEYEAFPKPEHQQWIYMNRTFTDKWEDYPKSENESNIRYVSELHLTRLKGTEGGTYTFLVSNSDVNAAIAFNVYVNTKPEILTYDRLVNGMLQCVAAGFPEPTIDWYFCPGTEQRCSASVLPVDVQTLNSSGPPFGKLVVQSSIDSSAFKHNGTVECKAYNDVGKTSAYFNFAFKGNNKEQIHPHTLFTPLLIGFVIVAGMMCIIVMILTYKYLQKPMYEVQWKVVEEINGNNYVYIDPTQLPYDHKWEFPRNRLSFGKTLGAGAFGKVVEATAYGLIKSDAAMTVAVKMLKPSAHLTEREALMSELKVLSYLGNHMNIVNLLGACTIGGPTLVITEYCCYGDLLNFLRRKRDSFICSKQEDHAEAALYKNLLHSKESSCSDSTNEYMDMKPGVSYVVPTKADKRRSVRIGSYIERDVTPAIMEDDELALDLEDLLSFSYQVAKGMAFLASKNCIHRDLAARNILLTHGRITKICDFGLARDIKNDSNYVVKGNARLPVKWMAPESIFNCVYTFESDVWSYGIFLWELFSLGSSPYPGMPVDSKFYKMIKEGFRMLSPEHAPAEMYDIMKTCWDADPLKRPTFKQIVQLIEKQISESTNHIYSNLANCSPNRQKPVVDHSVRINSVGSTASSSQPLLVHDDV
Sequence of Transcription intermediary factor 1-beta (Homo sapiens) (Q13263 whole entry): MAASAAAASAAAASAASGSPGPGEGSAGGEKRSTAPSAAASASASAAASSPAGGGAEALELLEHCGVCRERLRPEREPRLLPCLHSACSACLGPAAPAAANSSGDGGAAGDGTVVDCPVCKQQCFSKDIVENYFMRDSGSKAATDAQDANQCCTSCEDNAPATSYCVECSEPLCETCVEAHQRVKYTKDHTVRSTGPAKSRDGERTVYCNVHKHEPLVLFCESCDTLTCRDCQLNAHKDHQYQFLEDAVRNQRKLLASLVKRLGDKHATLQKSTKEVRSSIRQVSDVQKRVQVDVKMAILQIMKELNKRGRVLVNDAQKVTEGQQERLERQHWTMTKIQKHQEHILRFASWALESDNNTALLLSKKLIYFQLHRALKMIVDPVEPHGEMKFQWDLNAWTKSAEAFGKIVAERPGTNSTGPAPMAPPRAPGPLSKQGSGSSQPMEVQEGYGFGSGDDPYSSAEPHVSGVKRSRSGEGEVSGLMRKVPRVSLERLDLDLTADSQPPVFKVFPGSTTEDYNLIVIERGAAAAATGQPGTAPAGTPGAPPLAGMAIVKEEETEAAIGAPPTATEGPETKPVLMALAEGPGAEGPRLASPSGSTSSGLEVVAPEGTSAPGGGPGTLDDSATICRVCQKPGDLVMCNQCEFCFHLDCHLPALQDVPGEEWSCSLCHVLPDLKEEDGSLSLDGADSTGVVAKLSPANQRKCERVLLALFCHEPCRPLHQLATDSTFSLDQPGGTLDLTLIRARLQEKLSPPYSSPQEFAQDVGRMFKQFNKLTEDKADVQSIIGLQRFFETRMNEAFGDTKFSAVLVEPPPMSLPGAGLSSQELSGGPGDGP
Sequence of Dual specificity mitogen-activated protein kinase kinase 1 (Homo sapiens) (Q02750 whole entry, the tested form may be a part): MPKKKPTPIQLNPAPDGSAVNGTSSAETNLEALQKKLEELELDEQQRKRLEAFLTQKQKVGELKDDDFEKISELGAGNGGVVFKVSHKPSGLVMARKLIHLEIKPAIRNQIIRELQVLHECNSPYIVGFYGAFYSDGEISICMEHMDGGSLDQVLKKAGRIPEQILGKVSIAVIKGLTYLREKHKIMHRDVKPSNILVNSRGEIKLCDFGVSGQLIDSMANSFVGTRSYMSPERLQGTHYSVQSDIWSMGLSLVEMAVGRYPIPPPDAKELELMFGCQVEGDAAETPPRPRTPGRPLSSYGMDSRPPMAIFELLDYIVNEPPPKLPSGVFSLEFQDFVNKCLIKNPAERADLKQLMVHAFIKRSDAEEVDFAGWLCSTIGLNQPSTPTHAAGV

Regarding `C=CC(=O)Nc1ccccc1Nc1nc(Nc2ccc(N3CCN(CCOCCOCCOCCNC(=O)CCCC[C@@H]4SC[C@@H]5NC(=O)N[C@@H]54)CC3)cc2)ncc1Cl`, the result in test [1], in test [2], in test [3], in test [4], in [5] and in [6] was Active. The outcome in test [7], in [8], in [9], in [10], in [11] and in test [12] was Active. Also, the outcome in [13], in [14], in test [15], in test [16], in test [17] and in test [18] was Active. The result in test [19] and in test [20] was Active.

For the compound `COc1cc(O)c2c(c1)/C=C/C[C@H](O)[C@H](O)C(=O)/C=C\C[C@H](C)OC2=O`, the Activity in test [21] was 0.6%; in test [22], 0.95%; in test [23], 0.05%.

`C=CC(=O)Nc1ccccc1Nc1nc(Nc2ccc(N3CCN(C)CC3)cc2)ncc1Cl` gave an inhibition in test [24] of 53.3%.
